For test [1], the target named is T1, Ribonucleoside-diphosphate reductase large subunit (Mus musculus, UniProt P07742).
T1 sequence (P07742 whole entry): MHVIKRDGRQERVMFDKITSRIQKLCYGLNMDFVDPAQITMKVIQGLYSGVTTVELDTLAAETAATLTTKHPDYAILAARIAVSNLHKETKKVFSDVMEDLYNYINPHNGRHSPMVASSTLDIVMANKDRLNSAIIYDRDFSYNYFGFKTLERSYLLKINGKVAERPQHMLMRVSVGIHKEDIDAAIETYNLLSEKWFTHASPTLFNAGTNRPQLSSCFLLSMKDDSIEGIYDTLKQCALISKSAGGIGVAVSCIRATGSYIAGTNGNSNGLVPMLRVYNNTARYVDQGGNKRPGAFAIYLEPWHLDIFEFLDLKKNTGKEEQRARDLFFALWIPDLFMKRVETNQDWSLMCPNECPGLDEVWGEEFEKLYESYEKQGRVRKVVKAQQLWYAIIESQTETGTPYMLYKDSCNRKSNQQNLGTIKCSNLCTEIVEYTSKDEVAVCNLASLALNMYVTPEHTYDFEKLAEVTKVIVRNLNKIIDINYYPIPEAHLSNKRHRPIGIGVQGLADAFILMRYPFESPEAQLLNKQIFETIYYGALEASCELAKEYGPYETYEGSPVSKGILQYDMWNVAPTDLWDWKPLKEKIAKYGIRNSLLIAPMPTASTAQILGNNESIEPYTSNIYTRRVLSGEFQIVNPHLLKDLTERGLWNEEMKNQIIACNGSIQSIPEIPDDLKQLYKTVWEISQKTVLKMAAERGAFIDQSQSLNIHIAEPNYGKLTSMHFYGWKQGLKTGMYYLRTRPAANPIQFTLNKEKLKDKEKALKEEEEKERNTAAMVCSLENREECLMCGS
Put plainly: Inhibitory activity of compound against mammalian ribonucleotide reductase; Range is 32-38. In short, it runs like this: (§1)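 Calf thymus R1 (1 μg) with cloned mouse R2 (2 μg) expressed in E. coli from pET-M2. CDP reduction was run at 35 °C with DTT as reductant. [³H]dCDP was separated on aminophenylboronate and counted by scintillation.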

Test [2] concerns the target T1, Ribonucleoside-diphosphate reductase large subunit. Put plainly: Inhibitory activity of compound against mammalian ribonucleotide reductase; Range is 286-336. The method, boiled down:
as §1

Test [3] shares this target. Put plainly: Inhibitory activity of compound against mammalian ribonucleotide reductase; Range is 25-29. In short, it runs like this:
as §1

The target is the same in test [4]. The test is described as follows: Inhibitory activity of compound against mammalian ribonucleotide reductase; Range is 364-460. In short, it runs like this: as §1
Test [5] has the same target. Put plainly: Inhibitory activity of compound against mammalian ribonucleotide reductase; Range is 29-30. The method, boiled down: as §1
Test [6] has the same target. Put plainly: Inhibitory activity of compound against mammalian ribonucleotide reductase; Range is 110-230. In short, it runs like this:
as §1

The target is the same in test [7]. Put plainly: Inhibitory activity of compound against mammalian ribonucleotide reductase; Range is 35-40. The method, boiled down:
as §1

The target of test [8] is Ribonucleoside-diphosphate reductase RR1 (Homo sapiens) (UniProt P23921+Q7LG56+P31350). The test is described as follows: Relative inhibitory potency against mammalian ribonucleotide reductase. The class given is protein-complex assay.
The target of test [9] is T1, Ribonucleoside-diphosphate reductase large subunit. Put plainly: Inhibitory activity of compound against mammalian ribonucleotide reductase; Range is 8-20. In short, it runs like this:
as §1

For test [10] the target is unchanged. Put plainly: Inhibitory activity of compound against mammalian ribonucleotide reductase; Range is 48-58. In short, it runs like this: as §1
The target is the same in test [11]. Put plainly: Inhibitory activity of compound against mammalian ribonucleotide reductase; Range is 9-15. In short, it runs like this:
as §1

Test [12] shares this target. The test is described as follows: Inhibitory activity of compound against mammalian ribonucleotide reductase; Range is 34-35. In short, it runs like this: as §1
Test [13] shares this target. The test is described as follows: Inhibitory activity of compound against mammalian ribonucleotide reductase; Range is 40-42. In short, it runs like this:
as §1

The target is the same in test [14]. Put plainly: Inhibitory activity of compound against mammalian ribonucleotide reductase; Range is 450-620. The method, boiled down: as §1

Usually IC50 stands for the concentration needed to halve the response being measured. In turn, `CC(=O)N[C@@H](Cc1ccccc1)C(=O)N[C@H](C(=O)N[C@@H](CC(C)C)C(=O)N[C@@H](CC(=O)O)C(=O)N[C@@H](C)C(=O)N[C@@H](CC(N)=O)C(=O)N[C@@H](Cc1ccccc1)C(=O)O)[C@@H](C)O` displayed a concentration for half-maximal inhibition (IC50) in test [1] of 32 µM.

On to `CC(=O)N[C@@H](Cc1ccccc1)C(=O)N[C@H](C(=O)N[C@@H](CC(C)C)C(=O)N[C@@H](C)C(=O)N[C@@H](C)C(=O)N[C@@H](CC(=O)O)C(=O)N[C@@H](Cc1ccccc1)C(=O)O)[C@@H](C)O`, for which half-maximal inhibition in test [2] (IC50) required 286 µM.

The compound `CC(=O)N[C@@H](Cc1ccccc1)C(=O)N[C@H](C(=O)N[C@@H](CC(C)C)C(=O)N[C@@H](CC(N)=O)C(=O)N[C@@H](C)C(=O)N[C@@H](CC(=O)O)C(=O)N[C@@H](Cc1ccccc1)C(=O)O)[C@@H](C)O` registered an IC50 in test [3] of 25 µM.

With `CC(=O)N[C@@H](Cc1ccccc1)C(=O)N[C@H](C(=O)N[C@@H](CC(C)C)C(=O)N[C@@H](CC(=O)O)C(=O)N[C@@H](Cc1ccccc1)C(=O)O)[C@@H](C)O`, the IC50 in test [4] was determined as 364 µM.

Take `CC(=O)N[C@@H](Cc1ccccc1)C(=O)N[C@H](C(=O)N[C@@H](CC(C)C)C(=O)N[C@@H](CC(=O)O)C(=O)N[C@@H](C)C(=O)N[C@@H](CC(C)C)C(=O)N[C@@H](Cc1ccccc1)C(=O)O)[C@@H](C)O`: inhibition in [5] was half-maximal at 29 µM (IC50).

For `CC(=O)N[C@@H](Cc1ccccc1)C(=O)N[C@H](C(=O)N[C@@H](CC(C)C)C(=O)N[C@@H](CC(=O)O)C(=O)NCC(=O)N[C@@H](CC(=O)O)C(=O)N[C@@H](Cc1ccccc1)C(=O)O)[C@@H](C)O`, in test [6], the IC50 is 110 µM.

Turning to Ac-FALDADF-OH, the IC50 in test [7] was 35 µM. In test [8], the RI was determined as 24%.

Compound `CC(=O)N[C@@H](CO)C(=O)N[C@@H](Cc1ccccc1)C(=O)N[C@H](C(=O)N[C@@H](CC(C)C)C(=O)N[C@@H](CC(=O)O)C(=O)N[C@@H](C)C(=O)N[C@@H](CC(=O)O)C(=O)N[C@@H](Cc1ccccc1)C(=O)O)[C@@H](C)O` showed an IC50 in test [9] of 8 µM. In other words, the single-digit micromolar range.

In turn, `CC(=O)N[C@@H](Cc1ccccc1)C(=O)N[C@H](C(=O)N[C@@H](Cc1ccccc1)C(=O)N[C@@H](CC(=O)O)C(=O)N[C@@H](C)C(=O)N[C@@H](CC(=O)O)C(=O)N[C@@H](Cc1ccccc1)C(=O)O)[C@@H](C)O` displayed an IC50 in [10] of 48 µM.

`CC(=O)N[C@@H](CC(N)=O)C(=O)N[C@@H](CO)C(=O)N[C@@H](Cc1ccccc1)C(=O)N[C@H](C(=O)N[C@@H](CC(C)C)C(=O)N[C@@H](CC(=O)O)C(=O)N[C@@H](C)C(=O)N[C@@H](CC(=O)O)C(=O)N[C@@H](Cc1ccccc1)C(=O)O)[C@@H](C)O` yielded an IC50 in test [11] of 9 µM.

`CC(=O)N[C@@H](Cc1ccccc1)C(=O)N[C@H](C(=O)N[C@@H](CC(C)C)C(=O)N[C@@H](CC(=O)O)C(=O)N[C@@H](C)C(=O)N[C@@H](C)C(=O)N[C@@H](Cc1ccccc1)C(=O)O)[C@@H](C)O` showed an IC50 in [12] of 34 µM.

Ac-FSLDADF-OH gave an RI in [8] of 25%. Besides, in test [13], the IC50 came to 40 µM.

With `CC(=O)N[C@@H](Cc1ccccc1)C(=O)N[C@H](C(=O)N[C@@H](CC(C)C)C(=O)N[C@@H](CC(=O)O)C(=O)N[C@@H](C)C(=O)N[C@@H](CCC(=O)O)C(=O)N[C@@H](Cc1ccccc1)C(=O)O)[C@@H](C)O`, the IC50 in [14] is 450 µM.

The record behind these values is ChEMBL document CHEMBL1126924, “R2 C-terminal peptide inhibition of mammalian and yeast ribonucleotide reductase” (J Med Chem, 1993).
